Laboratory results as given in ChEMBL document CHEMBL3259715, “Shuttle-cargo fusion molecules of transport peptides and the hD2/3 receptor antagonist fallypride: a feasible approach to preserve ligand-receptor binding?” (J Med Chem, 2014).

Legend:
[1] = molecular target: D(2) dopamine receptor (Homo sapiens, UniProt P14416); test: Displacement of [3H]spiperone from human D2 receptor transfected in HEK cells; format: cell-based, HEK293
[2] = Activity at P-gp in hCMEC/D3 cells at 0.1 to 50 uM after 15 mins by calcein-AM assay; format: ADME, cell-based; details: human, cmec/d3, 0.25 h
[3] = Cytotoxicity against hCMEC/D3 cells at 0.1 to 50 uM after 4 hrs by Alamar Blue assay; format: cell-based; details: human, hcmec/d3, 4 h
Outline: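 Cytotoxicity was tested by AlamarBlue on hCMEC/D3 cells, the same cells used for the calcein assay. The read-out is the fall in metabolic activity, seen as reduced redox potential of viable cells.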

Chain of D(2) dopamine receptor (P14416 whole entry): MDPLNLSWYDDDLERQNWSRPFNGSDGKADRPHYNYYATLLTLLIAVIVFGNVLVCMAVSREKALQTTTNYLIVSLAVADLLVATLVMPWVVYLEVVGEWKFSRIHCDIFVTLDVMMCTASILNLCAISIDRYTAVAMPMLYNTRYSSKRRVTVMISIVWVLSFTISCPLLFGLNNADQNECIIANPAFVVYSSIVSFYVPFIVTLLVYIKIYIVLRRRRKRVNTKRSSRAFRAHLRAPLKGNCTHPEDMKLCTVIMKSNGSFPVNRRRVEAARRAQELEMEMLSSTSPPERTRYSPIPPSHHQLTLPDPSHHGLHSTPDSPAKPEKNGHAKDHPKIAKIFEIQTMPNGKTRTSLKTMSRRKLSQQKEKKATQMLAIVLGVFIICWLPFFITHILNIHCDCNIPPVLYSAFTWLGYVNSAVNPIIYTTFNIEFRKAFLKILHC

Question: Which Ki [1] does the source give for `C=CCN1CCC[C@H]1CNC(=O)c1cc(CCCSC2CC(=O)N(CCCCCC(=O)N[C@H](C(=O)N[C@@H](Cc3ccccc3)C(=O)N[C@@H](Cc3ccccc3)C(=O)N[C@@H](Cc3ccc(O)cc3)C(=O)NCC(=O)NCC(=O)N[C@@H](CO)C(=O)N[C@@H](CCCNC(=N)N)C(=O)NCC(=O)N[C@@H](CCCCNC(=O)CN3CCN(CC(=O)O)CCN(CC(=O)O)CCN(CC(=O)O)CC3)C(=O)N[C@@H](CCCNC(=N)N)C(=O)N[C@@H](CC(N)=O)C(=O)N[C@@H](CC(N)=O)C(=O)N[C@@H](Cc3ccccc3)C(=O)N[C@@H](CCCCN)C(=O)N[C@H](C(=O)N[C@@H](CCC(=O)O)C(=O)N[C@@H](CCC(=O)O)C(=O)N[C@@H](Cc3ccc(O)cc3)C(=O)O)[C@@H](C)O)[C@@H](C)O)C2=O)cc(OC)c1OC` (stereo not given in full) here?
Answer: 8.01 nM

Question: What about the Activity [2] of the same molecule?
Answer: Not Active

Question: And the Activity [3]?
Answer: Non-toxic

Question: With `C=CCN1CCC[C@H]1CNC(=O)c1cc(CCCSC2CC(=O)N(CCCCCC(=O)NCCOCCOCCOCCOCCC(=O)N[C@@H](Cc3cnc[nH]3)C(=O)N[C@@H](C)C(=O)N[C@H](C(=O)N[C@@H](Cc3ccc(O)cc3)C(=O)N3CCC[C@H]3C(=O)N[C@@H](CCCNC(=N)N)C(=O)N[C@@H](Cc3cnc[nH]3)C(=O)O)[C@@H](C)CC)C2=O)cc(OC)c1OC` (stereo not given in full) as the molecule, how does the Ki [1] read?
Answer: 1.47 nM

Question: And the Activity [2]?
Answer: Not Active

Question: And the Activity [3]?
Answer: Non-toxic

Question: Which results are given for `C=CCN1CCC[C@H]1CNC(=O)c1cc(CCCSC2CC(=O)N(CCCCCC(=O)NCCOCCOCCOCCOCCC(=O)N[C@@H](CCCCNC(=O)O/N=C/c3ccc([Si](F)(C(C)(C)C)C(C)(C)C)cc3)C(=O)N[C@@H](Cc3cnc[nH]3)C(=O)N[C@@H](C)C(=O)N[C@H](C(=O)N[C@@H](Cc3ccc(O)cc3)C(=O)N3CCC[C@H]3C(=O)N[C@@H](CCCNC(=N)N)C(=O)N[C@@H](Cc3cnc[nH]3)C(=O)O)[C@@H](C)CC)C2=O)cc(OC)c1OC` (stereo not given in full)?
Answer: Ki [1]: 5.98 nM; Activity [2]: Not Active; Activity [3]: Non-toxic

Question: Which results are given for `C=CCN1CCC[C@H]1CNC(=O)c1cc(CCCSC2CC(=O)N(CCCCCC(=O)NCCOCCOCCOCCOCCC(=O)N[C@@H](CCCCNC(=O)CN3CCN(CC(=O)O)CCN(CC(=O)O)CCN(CC(=O)O)CC3)C(=O)N[C@@H](Cc3cnc[nH]3)C(=O)N[C@@H](C)C(=O)N[C@H](C(=O)N[C@@H](Cc3ccc(O)cc3)C(=O)N3CCC[C@H]3C(=O)N[C@@H](CCCNC(=N)N)C(=O)N[C@@H](Cc3cnc[nH]3)C(=O)O)[C@@H](C)CC)C2=O)cc(OC)c1OC` (stereo not given in full)?
Answer: Ki [1]: 52 nM; Activity [2]: Not Active; Activity [3]: Non-toxic

Question: What does the source list for `CC[C@H](C)[C@H](NC(=O)[C@H](C)NC(=O)[C@@H](N)Cc1cnc[nH]1)C(=O)N[C@@H](Cc1ccc(O)cc1)C(=O)N1CCC[C@H]1C(=O)N[C@@H](CCCNC(=N)N)C(=O)N[C@@H](Cc1cnc[nH]1)C(=O)O`?
Answer: Ki [1]: > 1000 nM; Activity [2]: Not Active; Activity [3]: Non-toxic
